Experimental findings from ChEMBL document CHEMBL4422626, “Optimization of novel benzofuro[3,2-b]pyridin-2(1H)-one derivatives as dual inhibitors of BTK and PI3Kδ” (Eur J Med Chem, 2019) are described below.

Calls of active or inactive are those of the source. The rule behind the calls is not given here.

The subject of experiment [1] is Ramos. Put plainly: Induction of apoptosis in human Ramos cells assessed as late apoptotic cells at 5 uM after 48 hrs by Annexin-V-FITC/propidium iodide staining based flow cytometric analysis (reference value: 0.98%). Type of experiment: functional. Background: Flow cytometry measures light scatter and fluorescence of single cells or particles in a stream.
Experiment [2] has as its system Ramos. Briefly: Induction of apoptosis in human Ramos cells assessed as necrotic cells at 5 uM after 48 hrs by Annexin-V-FITC/propidium iodide staining based flow cytometric analysis (reference value: 1.11%). The format is functional.
For experiment [3], the system named is Raji. Put plainly: Antiproliferative activity against human Raji cells at 5 uM after 24 hrs by CCK8 assay. Type of experiment: functional, cell-based. An outline of the steps: (§1)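 Raji (Burkitt lymphoma) cells in RPMI1640 or IMDM with 10% FBS, 37 °C, 5% CO2; seeded 3000-5000 cells/well, preincubated 12-24 h, then exposed to compound. Cells collected at different times and viability read by CCK-8 (4 h incubation, OD 450 nm).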

Experiment [4] deals with Ramos. Put plainly: Cell cycle arrest in human Ramos cells assessed as accumulation at S phase at 5 uM after 48 hrs by propidium iodide staining based flow cytometric analysis (reference value: 71.08%). The format is functional.
The subject of experiment [5] is Ramos. Briefly: Induction of apoptosis in human Ramos cells assessed as early apoptotic cells at 5 uM after 48 hrs by Annexin-V-FITC/propidium iodide staining based flow cytometric analysis (reference value: 1.08%). Type of experiment: functional.
The test system of experiment [6] is Ramos. Put plainly: Cell cycle arrest in human Ramos cells assessed as accumulation at G2/M phase at 5 uM after 48 hrs by propidium iodide staining based flow cytometric analysis (reference value: 4.26%). The format is functional.
Experiment [7] deals with Ramos. Briefly: Cell cycle arrest in human Ramos cells assessed as accumulation at apoptotic phase at 5 uM after 48 hrs by propidium iodide staining based flow cytometric analysis (reference value: 5.03%). The format is functional.
The test system of experiment [8] is Raji. Put plainly: Antiproliferative activity against human Raji cells at 5 uM up to 24 hrs by CCK8 assay. The format is functional, cell-based. In short, it runs like this: as §1
(Tetrazolium assays rely on reduction of a dye to a coloured formazan, in cell work by metabolically active cells.)

The test system of experiment [9] is Ramos. Briefly: Induction of apoptosis in human Ramos cells assessed as viable cells at 5 uM after 48 hrs by Annexin-V-FITC/propidium iodide staining based flow cytometric analysis (reference value: 96.83%). The format is functional. To be noted: read-out: Activity.
The subject of experiment [10] is Ramos. Put plainly: Cell cycle arrest in human Ramos cells assessed as accumulation at G0/G1 phase at 5 uM after 48 hrs by propidium iodide staining based flow cytometric analysis (reference value: 24.65%). Type of experiment: functional.
Experiment [11] relates to Ramos. Put plainly: Antiproliferative activity against human Ramos cells after 48 hrs by CCK8 assay. Type of experiment: functional, cell-based. In short, it runs like this:
(§2)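 Raji and Ramos cells grown in RPMI1640 or IMDM with 10% FBS, 37 °C, 5% CO2. Seeded at 3000-5000 cells/well and left 12-24 h before dosing. Several compound concentrations given for 48 h. CCK-8 then added for 4 h and OD read at 450 nm. IC50 is the concentration giving 50% cell death versus control, calculated from inhibition ratios.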

In experiment [12] the target is T1, Tyrosine-protein kinase BTK (Homo sapiens, UniProt Q06187). Briefly: Inhibition of BTK (unknown origin) by ADP-gloassay.
T1 sequence (Q06187 whole entry): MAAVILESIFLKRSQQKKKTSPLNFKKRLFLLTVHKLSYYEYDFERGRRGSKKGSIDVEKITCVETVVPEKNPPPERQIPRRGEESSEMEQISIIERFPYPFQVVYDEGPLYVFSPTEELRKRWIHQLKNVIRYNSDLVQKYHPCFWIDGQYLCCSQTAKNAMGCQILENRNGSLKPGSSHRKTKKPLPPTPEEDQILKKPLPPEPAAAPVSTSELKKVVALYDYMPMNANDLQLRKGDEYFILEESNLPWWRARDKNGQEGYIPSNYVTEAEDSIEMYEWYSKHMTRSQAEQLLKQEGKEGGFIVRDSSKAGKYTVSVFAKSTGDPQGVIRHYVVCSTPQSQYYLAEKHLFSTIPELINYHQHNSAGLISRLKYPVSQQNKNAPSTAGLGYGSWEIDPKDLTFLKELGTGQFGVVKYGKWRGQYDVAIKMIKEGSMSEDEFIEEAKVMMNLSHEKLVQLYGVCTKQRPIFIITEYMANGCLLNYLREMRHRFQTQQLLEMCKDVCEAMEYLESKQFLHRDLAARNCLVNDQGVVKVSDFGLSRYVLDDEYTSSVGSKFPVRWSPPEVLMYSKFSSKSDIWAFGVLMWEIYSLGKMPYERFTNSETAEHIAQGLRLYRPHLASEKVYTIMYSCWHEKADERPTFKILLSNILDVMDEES
In experiment [13] the test system is Raji. Put plainly: Antiproliferative activity against human Raji cells after 48 hrs by CCK8 assay. The format is functional, cell-based. In short, it runs like this: as §2
Experiment [14] concerns the target T1, Tyrosine-protein kinase BTK. To be noted: at 200 nM.
The target of experiment [15] is T2, Phosphatidylinositol 4,5-bisphosphate 3-kinase catalytic subunit delta isoform (Homo sapiens) (UniProt O00329).
T2 sequence (whole entry): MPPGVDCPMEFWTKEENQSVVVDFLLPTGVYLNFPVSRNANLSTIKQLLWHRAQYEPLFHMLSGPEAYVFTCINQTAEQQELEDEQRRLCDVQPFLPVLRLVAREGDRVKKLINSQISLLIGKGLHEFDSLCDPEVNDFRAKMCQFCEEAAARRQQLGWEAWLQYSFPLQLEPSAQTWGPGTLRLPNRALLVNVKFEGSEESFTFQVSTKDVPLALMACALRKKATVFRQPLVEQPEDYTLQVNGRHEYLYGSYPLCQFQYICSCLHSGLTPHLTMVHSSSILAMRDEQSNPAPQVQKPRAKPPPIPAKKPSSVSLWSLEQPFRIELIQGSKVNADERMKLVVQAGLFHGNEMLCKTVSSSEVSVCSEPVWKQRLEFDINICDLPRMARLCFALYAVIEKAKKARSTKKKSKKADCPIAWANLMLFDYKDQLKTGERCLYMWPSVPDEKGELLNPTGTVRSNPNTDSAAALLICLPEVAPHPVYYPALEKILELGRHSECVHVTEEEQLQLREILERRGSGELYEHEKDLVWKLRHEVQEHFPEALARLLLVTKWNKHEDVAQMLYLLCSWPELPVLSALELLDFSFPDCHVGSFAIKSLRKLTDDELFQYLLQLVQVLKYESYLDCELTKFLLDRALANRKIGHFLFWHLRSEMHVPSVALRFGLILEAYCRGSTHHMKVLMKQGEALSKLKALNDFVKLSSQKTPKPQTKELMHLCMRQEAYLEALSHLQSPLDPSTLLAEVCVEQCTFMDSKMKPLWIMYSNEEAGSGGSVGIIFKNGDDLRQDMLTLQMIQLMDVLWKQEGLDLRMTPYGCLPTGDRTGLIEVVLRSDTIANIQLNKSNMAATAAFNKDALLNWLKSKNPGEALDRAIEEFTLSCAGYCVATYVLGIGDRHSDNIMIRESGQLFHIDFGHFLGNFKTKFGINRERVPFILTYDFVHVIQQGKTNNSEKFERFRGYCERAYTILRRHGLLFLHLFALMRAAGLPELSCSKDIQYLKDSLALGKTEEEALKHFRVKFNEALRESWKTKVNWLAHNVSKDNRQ
Put plainly: Inhibition of PI3Kdelta (unknown origin) at 200 nM by ADP-gloassay relative to control. In short, it runs like this:
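PI3Kδ was tested with the PI3K-Glo Class I Profiling Kit and a luminescence read-out, following the manufacturer's protocol. Each compound was tested at a single concentration of 200 nM and expressed as percent inhibition versus control.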

Experiment [16] deals with T3, Phosphatidylinositol 4,5-bisphosphate 3-kinase catalytic subunit delta isoform (Homo sapiens, UniProt O00329).
T3 sequence (O00329 whole entry): T2 sequence (whole entry)
Put plainly: Inhibition of PI3Kdelta (unknown origin) by ADP-gloassay. In short, it runs like this: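 PI3K isoform activity was measured with the PI3K-Glo Class I Profiling Kit, a luminescent ADP-Glo-type read-out, following the manufacturer's protocol.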
For orientation: ADP-Glo turns the ADP formed in a reaction into a luminescent signal.

Experiment [17] addresses T2, Phosphatidylinositol 4,5-bisphosphate 3-kinase catalytic subunit delta isoform (Homo sapiens). Briefly: Inhibition of PI3Kdelta in human Ramos cells assessed as reduction in Akt phosphorylation at Ser473 residues at 0.25 to 1 uM after 4 hrs by Western blot analysis. The format is cell-based. In short, it runs like this:
(§3)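 Ramos cells pretreated with compound for 4 h, then stimulated or not with anti-human IgM F(ab')2. Cells were washed in PBS and lysed on ice for 0.5 h in Tris-Cl pH 6.8/SDS/glycerol/β-mercaptoethanol/PMSF/NaF/DTT buffer, then heated. Protein was quantified by BCA, with equal amounts run on 12% SDS-PAGE and semi-dry blotted to PVDF. Primary antibodies overnight at 4 °C, HRP secondary 1 h at 37 °C, ECL detection on film.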

Experiment [18] has the same target. Briefly: Inhibition of PI3Kdelta in human Ramos cells assessed as reduction in mTOR phosphorylation at Ser2481 residues at 0.25 to 1 uM after 4 hrs by Western blot analysis. Type of experiment: cell-based. In short, it runs like this:
as §3

The IC50 is the concentration that gives 50% inhibition. The low end stands for inhibition by little substance, the high end for a need for much substance. On to `C=CC(=O)N1CCC[C@@H](n2nc(-c3ccc(Oc4ccccc4)cc3)c3c(N)ncnc32)C1` [IBRUTINIB], for which the Activity in the experiment on Ramos [1] is on record as 2.71%; in the experiment with Ramos [2], 0.37%; in the experiment on Ramos [4], 65.18%; in the experiment with Ramos [5] it was 5.12%; in the experiment with Ramos [6], 4.26%; in the experiment with Ramos [7], 4.33%. The Activity in the experiment on Ramos [10] is on record as 30.5%. Besides, in the experiment on Raji [3], the outcome was Active. Moreover, in the experiment on Raji [8], the outcome was inactive. Also, the viability at 5 µM in the experiment with Ramos [9] was 91.8%. Also, in the experiment on Ramos [11], half-maximal inhibition (IC50) required 5800 nM.
By inhibition is commonly meant the change of the read-out against control, counted positive when it falls. Regarding `CN(C)CC(=O)Nc1ccc(-n2c(=O)ccc3oc4ccc(-c5ccc(O)cc5)cc4c32)cc1`, the IC50 is 150 nM in experiment [12] and 1800 nM in the experiment on Raji [13]. The same molecule registered an inhibition in [14] of 51.7%. The inhibition result in [15] is “inactive”.
Consider `C=CC(=O)Nc1ccc(-n2c(=O)ccc3oc4ccc(-c5ccc(F)nc5)cc4c32)cc1`, for which the IC50 in the experiment on Raji [13] was found to be 7300 nM; in [16] it was 1270 nM; in the experiment with Ramos [11], 1650 nM. Further, the inhibition came out at 32.1% in [14] and 31.7% in experiment [15].
As to `C=CC(=O)Nc1cccc(-n2c(=O)ccc3oc4ccc(-c5ccc(F)nc5)cc4c32)c1`, the results for the IC50 (in the experiment on Raji [13]; in [16]; with Ramos [11]) were 2200 nM, 920 nM and 1860 nM, respectively. For the same molecule, in [15], the inhibition came out at 34%.
Regarding `COc1ccc(-c2cnc3oc4ccc(=O)n(-c5ccc(NC(=O)CN(C)C)cc5)c4c3c2)cn1`, the IC50 in experiment [12] is 150 nM; with Raji [13] it was over 40000 nM. In experiment [14], this molecule yielded an inhibition of 58.8%. Moreover, the inhibition entry in experiment [15] is “inactive”.
For the molecule `CN(C)CC(=O)Nc1ccc(-n2c(=O)ccc3oc4ccc(-c5cccnc5)cc4c32)cc1`, the results for the IC50 (in experiment [12]; with Raji [13]; in the experiment on Ramos [11]) were 50 nM, 7100 nM and 3430 nM, respectively. Moreover, the inhibition in experiment [14] is 63.4%. Besides, in experiment [15], the inhibition entry is “inactive”.
On to `C=CC(=O)Nc1ccc(-n2c(=O)ccc3oc4ncc(-c5cccnc5)cc4c32)cc1`, for which the results for the IC50 (with Raji [13]; in experiment [16]; in the experiment on Ramos [11]) were 7400 nM, 1000 nM and 1330 nM, respectively. For the same molecule, the inhibition in [14] is 38.7%; in experiment [15], 34.2%.
Regarding `Cn1c(=O)n(-c2ccc(C(C)(C)C#N)cc2)c2c3cc(-c4cnc5ccccc5c4)ccc3ncc21` [DACTOLISIB], the Activity with Ramos [1] is given as 40.03%; with Ramos [2], 0.64%; in the experiment on Ramos [4] it was 35.34%; in the experiment with Ramos [5], 53.54%; in the experiment with Ramos [6] it was 5%; with Ramos [7], 58.92%. Besides, the Activity in the experiment with Ramos [10] was found to be 59.66%. Further, the inhibition entry in experiment [17] and in experiment [18] was “Active” in each case. Moreover, the results for the IC50 in the experiment with Raji [13] and in the experiment on Ramos [11] were 220 nM and 6.8 nM, respectively. The viability at 5 µM in the experiment with Ramos [9] is 5.78%.
In the experiment on Raji [13], `CN(C)CC(=O)Nc1ccc(-n2c(=O)ccc3oc4ccc(C5CCN(C(=O)OC(C)(C)C)CC5)cc4c32)cc1` returned an IC50 of 7000 nM. The inhibition in [14] was 49.2%. Also, in experiment [15], the inhibition result was “inactive”.
For the molecule `CN(C)CC(=O)Nc1ccc(-n2c(=O)ccc3oc4ccc(C5CCNCC5)cc4c32)cc1`, the IC50 with Raji [13] turned out to be 2400 nM. The inhibition in [14] is 33.1%. For the same molecule, the inhibition result in experiment [15] is “inactive”.
`COc1ccc(-c2cnc3oc4ccc(=O)n(-c5ccc(NC(=O)CN6CCNCC6)cc5)c4c3c2)cn1` registered an IC50 with Raji [13] of 33700 nM. Further, the inhibition in [14] was 32%. Moreover, the inhibition entry in experiment [15] is “inactive”.
The molecule `CN(C)CC(=O)Nc1ccc(-n2c(=O)ccc3oc4ccc(-c5cccc6[nH]ccc56)cc4c32)cc1` registered an IC50 with Raji [13] of 18800 nM. Further, in experiment [14], the inhibition was found to be 47.2%. In [15], the inhibition result was “inactive”.
With `C=CC(=O)Nc1cccc(-n2c(=O)ccc3oc4ccc(-c5ccc(OC)nc5)cc4c32)c1`, the figures for the IC50 (in [12]; in the experiment with Raji [13]; in the experiment with Ramos [11]) were 80 nM, 2400 nM and 1300 nM, respectively. Moreover, the figures for the inhibition in experiment [14] and in [15] were 67.3% and 11.3%, respectively.
Regarding `COc1ccc(-c2cnc3oc4ccc(=O)n(-c5ccc(NC(=O)CN6CCCCC6)cc5)c4c3c2)cn1`, the IC50 is 125 nM in experiment [12] and over 40000 nM in the experiment with Raji [13]. In experiment [14], this molecule yielded an inhibition of 55%. Further, the inhibition entry in experiment [15] is “inactive”.
